From ChEMBL document CHEMBL3994667, “Small Molecule Lysyl Oxidase-like 2 (LOXL2) Inhibitors: The Identification of an Inhibitor Selective for LOXL2 over LOX” (ACS Med Chem Lett, 2017) come the findings set out here.

Where only a bound is given, the exact number is not on record here.

Assay [1] concerns the target T1, Lysyl oxidase homolog 2 (Homo sapiens, UniProt Q9Y4K0).
T1 sequence (Q9Y4K0 whole entry): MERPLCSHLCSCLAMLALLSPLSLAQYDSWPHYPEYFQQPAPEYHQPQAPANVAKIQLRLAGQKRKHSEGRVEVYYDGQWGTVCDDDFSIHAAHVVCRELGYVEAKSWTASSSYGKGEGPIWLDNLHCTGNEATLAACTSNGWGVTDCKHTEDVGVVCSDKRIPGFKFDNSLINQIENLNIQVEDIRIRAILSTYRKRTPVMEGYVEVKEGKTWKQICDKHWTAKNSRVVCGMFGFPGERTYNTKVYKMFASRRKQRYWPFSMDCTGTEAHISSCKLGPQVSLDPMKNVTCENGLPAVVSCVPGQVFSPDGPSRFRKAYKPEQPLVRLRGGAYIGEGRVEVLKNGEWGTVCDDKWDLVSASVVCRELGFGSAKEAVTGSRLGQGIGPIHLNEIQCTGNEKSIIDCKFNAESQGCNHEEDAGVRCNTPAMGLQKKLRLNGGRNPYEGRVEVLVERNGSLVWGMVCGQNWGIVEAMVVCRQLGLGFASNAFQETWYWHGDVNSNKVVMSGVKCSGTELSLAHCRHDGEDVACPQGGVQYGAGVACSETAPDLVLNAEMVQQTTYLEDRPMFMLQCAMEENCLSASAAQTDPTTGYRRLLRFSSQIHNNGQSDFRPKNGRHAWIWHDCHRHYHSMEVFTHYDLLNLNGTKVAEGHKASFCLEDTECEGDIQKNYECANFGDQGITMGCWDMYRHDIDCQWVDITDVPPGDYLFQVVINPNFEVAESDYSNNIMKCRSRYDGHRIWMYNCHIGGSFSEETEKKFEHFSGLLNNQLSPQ
Put plainly: Inhibition of full length recombinant human LOXL2 expressed in CHO cells assessed as reduction in H2O2 production using DAP as substrate preincubated for 2 hrs followed by substrate addition measured every 2 minutes for 50 minutes by Amplex red dye based fluorescence assay.

Assay [2] concerns the target T2, Lysyl oxidase homolog 2 (Rattus norvegicus, UniProt B5DF27).
T2 sequence (B5DF27 whole entry): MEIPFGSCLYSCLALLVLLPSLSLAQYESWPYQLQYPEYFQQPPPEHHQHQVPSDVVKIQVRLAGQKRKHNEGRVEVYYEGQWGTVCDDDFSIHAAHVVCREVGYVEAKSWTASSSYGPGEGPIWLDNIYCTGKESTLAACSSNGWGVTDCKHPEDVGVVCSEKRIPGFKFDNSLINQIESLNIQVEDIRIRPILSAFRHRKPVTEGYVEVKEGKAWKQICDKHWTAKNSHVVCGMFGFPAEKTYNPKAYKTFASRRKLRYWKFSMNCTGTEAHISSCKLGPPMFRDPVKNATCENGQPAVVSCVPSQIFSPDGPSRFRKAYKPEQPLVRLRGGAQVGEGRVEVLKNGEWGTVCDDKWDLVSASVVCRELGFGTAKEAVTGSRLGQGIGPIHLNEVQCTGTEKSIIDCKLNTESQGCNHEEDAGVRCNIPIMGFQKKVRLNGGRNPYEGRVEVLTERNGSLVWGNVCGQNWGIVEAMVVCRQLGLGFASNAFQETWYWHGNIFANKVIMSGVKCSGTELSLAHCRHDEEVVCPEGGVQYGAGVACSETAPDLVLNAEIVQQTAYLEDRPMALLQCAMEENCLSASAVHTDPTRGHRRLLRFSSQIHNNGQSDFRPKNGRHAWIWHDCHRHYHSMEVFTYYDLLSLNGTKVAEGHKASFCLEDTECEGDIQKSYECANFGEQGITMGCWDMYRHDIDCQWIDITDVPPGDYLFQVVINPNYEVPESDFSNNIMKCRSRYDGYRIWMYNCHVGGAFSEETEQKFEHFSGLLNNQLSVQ
Kind of assay: Inhibition of full length recombinant rat LOXL2 expressed in CHO cells assessed as reduction in H2O2 production using DAP as substrate preincubated for 2 hrs followed by substrate addition measured every 2 minutes for 50 minutes in presence of BSA by Amplex red dye based fluorescence assay. The method, boiled down: (§1)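 Rodent LOXL2 is tested under the same conditions as the BSA-supplemented assay: conditioned media plus BSA, with DAP as substrate and Amplex Red detection of H2O2. Species are mouse and rat. IC50 is the geometric mean x/÷ geometric standard deviation from 3 determinations.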

A further assay addresses T3, Protein-lysine 6-oxidase (Homo sapiens, UniProt P28300).
T3 sequence (P28300 whole entry): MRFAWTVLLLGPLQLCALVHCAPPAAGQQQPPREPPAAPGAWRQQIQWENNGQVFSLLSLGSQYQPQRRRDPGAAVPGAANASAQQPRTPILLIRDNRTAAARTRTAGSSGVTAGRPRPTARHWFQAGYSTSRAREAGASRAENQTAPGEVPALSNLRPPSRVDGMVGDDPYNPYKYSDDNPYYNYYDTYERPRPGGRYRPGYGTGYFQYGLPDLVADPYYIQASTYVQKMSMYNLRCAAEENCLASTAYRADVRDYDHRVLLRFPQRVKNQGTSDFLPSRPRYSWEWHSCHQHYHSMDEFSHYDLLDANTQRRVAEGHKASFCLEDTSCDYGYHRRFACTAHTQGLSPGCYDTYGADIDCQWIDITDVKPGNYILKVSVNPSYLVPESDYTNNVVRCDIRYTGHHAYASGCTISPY
Put plainly: Inhibition of full length recombinant human LOX expressed in HEK cells assessed as reduction in H2O2 production using DAP as substrate preincubated for 2 hrs followed by substrate addition measured every 2 minutes for 50 minutes in presence of BSA by Amplex red dye based fluorescence assay. The method, boiled down:
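Enzyme source: serum-free conditioned media from HEK cells stably expressing human LOX, with BSA added to give measurable activity. Activity is measured as H2O2 from oxidative deamination of 1,5-diaminopentane (DAP), read by Amplex Red. IC50 is given as geometric mean x/÷ geometric standard deviation, with N-values reported.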

Assay [3] addresses T1, Lysyl oxidase homolog 2. Kind of assay: Inhibition of full length recombinant human LOXL2 expressed in CHO cells assessed as reduction in H2O2 production using DAP as substrate preincubated for 15 mins followed by substrate addition measured every 2 minutes for 50 minutes by Amplex red dye based fluorescence assay. A digest of the protocol: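 Enzyme source: serum-free concentrated conditioned medium from CHO cells stably expressing human LOXL2. Inhibitor preincubated with enzyme for 15 min, then 1,5-diaminopentane (DAP) added. H2O2 from oxidative deamination read by Amplex Red. IC50 reported as geometric mean x/÷ geometric SD, with N given.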

Assay [4] has as its target T1, Lysyl oxidase homolog 2. Kind of assay: Inhibition of full length recombinant human LOXL2 expressed in CHO cells assessed as reduction in H2O2 production using DAP as substrate preincubated for 2 hrs followed by substrate addition measured every 2 minutes for 50 minutes in presence of BSA by Amplex red dye based fluorescence assay. The method, boiled down: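 Serum-free concentrated conditioned medium from CHO cells stably expressing human LOXL2, supplemented with BSA. Compounds preincubated for 2 h (the screening preincubation time). Substrate was 1,5-diaminopentane, and the H2O2 formed was detected with Amplex Red. IC50 given as geometric mean x/÷ geometric SD over N determinations.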

Assay [5] concerns the target T4, Lysyl oxidase homolog 2 (Mus musculus, UniProt P58022).
T4 sequence (P58022 whole entry): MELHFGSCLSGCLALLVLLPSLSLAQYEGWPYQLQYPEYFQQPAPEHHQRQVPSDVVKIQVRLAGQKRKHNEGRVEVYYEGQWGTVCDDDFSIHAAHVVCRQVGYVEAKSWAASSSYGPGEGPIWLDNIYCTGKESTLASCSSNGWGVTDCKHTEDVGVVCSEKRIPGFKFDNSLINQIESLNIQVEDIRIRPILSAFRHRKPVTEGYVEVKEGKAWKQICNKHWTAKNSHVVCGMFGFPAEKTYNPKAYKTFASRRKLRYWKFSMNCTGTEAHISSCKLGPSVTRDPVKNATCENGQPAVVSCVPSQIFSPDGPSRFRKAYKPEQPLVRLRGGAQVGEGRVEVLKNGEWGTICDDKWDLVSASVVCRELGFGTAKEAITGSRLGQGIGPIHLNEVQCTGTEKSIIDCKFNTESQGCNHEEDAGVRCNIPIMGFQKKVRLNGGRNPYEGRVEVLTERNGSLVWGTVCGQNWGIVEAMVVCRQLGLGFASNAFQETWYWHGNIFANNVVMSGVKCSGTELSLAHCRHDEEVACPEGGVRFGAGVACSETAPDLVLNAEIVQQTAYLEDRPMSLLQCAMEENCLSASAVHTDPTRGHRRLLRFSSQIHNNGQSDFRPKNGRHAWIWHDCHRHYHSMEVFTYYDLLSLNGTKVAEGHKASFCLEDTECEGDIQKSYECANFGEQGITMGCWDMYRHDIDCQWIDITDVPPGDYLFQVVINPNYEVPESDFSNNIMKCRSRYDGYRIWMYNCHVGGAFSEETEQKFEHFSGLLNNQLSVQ
Kind of assay: Inhibition of full length recombinant mouse LOXL2 expressed in CHO cells assessed as reduction in H2O2 production using DAP as substrate preincubated for 2 hrs followed by substrate addition measured every 2 minutes for 50 minutes in presence of BSA by Amplex red dye based fluorescence assay. The format is cell-based. The method, boiled down:
as §1

One may read the IC50 as the midpoint of a concentration-inhibition curve. With `NCc1ccc([N+](=O)[O-])cc1`, the IC50 at Lysyl oxidase homolog 2 [1] was determined as 719 nM.

As to `N#Cc1ccc(CN)cc1`, the IC50 at Lysyl oxidase homolog 2 [1] came to 670 nM.

Turning to `COC(=O)c1cccc(CN)c1`, at Lysyl oxidase homolog 2 [1], the IC50 came to 3540 nM.

For `NCCc1ccccc1` [PHENETHYLAMINE], the IC50 at Lysyl oxidase homolog 2 [1] came out at 60100 nM. Consider `N#CCCN`, for which the IC50 came to 127 nM at Lysyl oxidase homolog 2 [2]; 550 nM at Protein-lysine 6-oxidase; 243 nM on Lysyl oxidase homolog 2 [3]; 83 nM on Lysyl oxidase homolog 2 [4]; 128 nM on Lysyl oxidase homolog 2 [5]; 66 nM at Lysyl oxidase homolog 2 [1].

For `N=C(N)c1cccc(CN)c1`, at Lysyl oxidase homolog 2 [1], the IC50 turned out to be 4970 nM. In the case of `NCCc1ccncc1`, the IC50 at Lysyl oxidase homolog 2 [1] was 8210 nM. For `NCc1ccnc(-n2ccnc2)c1`, the IC50 on Lysyl oxidase homolog 2 [1] turned out to be 203 nM. In the case of `NCc1ccc(F)cc1`, the IC50 on Lysyl oxidase homolog 2 [1] was 26000 nM. The same measure, in the same setting: in the case of `CNCc1ccc(C#N)cc1` it was > 100000 nM. Consider `NCc1ccc(N)cc1`, for which the IC50 at Lysyl oxidase homolog 2 [1] amounted to 47000 nM. With `NCc1ccc(-c2nccs2)cc1`, the IC50 on Lysyl oxidase homolog 2 [1] amounted to 902 nM.

For the compound `N[C@@H]1C[C@H]1c1ccccc1.N[C@H]1C[C@@H]1c1ccccc1` [TRANYLCYPROMINE], the IC50 on Lysyl oxidase homolog 2 [1] was > 100000 nM. On the same count and under the same terms, in the case of `NCc1ccnc(F)c1` it was 385 nM. As for `N=C(N)c1ccc(CN)cc1`, the IC50 at Lysyl oxidase homolog 2 [1] amounted to 1110 nM. For the compound `NCc1ccncc1F`, the IC50 at Lysyl oxidase homolog 2 [1] is 431 nM. `NCc1cc(-c2cccnc2)ncc1C(F)(F)F`: on Lysyl oxidase homolog 2 [1], the IC50 is > 31000 nM.

For `NCc1ccncc1`, the IC50 at Lysyl oxidase homolog 2 [1] was found to be 1220 nM. With `NCc1ccnc(-c2cccnc2)c1`, the IC50 at Lysyl oxidase homolog 2 [1] worked out at 321 nM. On to `NCc1ccnc2ccccc12`, for which the IC50 on Lysyl oxidase homolog 2 [1] was 6040 nM.

On to `NCc1ccccc1` [BENZYLAMINE], for which the IC50 at Lysyl oxidase homolog 2 [1] amounted to 64700 nM. Same read-out and setting: in the case of `COC(=O)c1ccc(CN)cc1` it was 3620 nM.
